Myeloid diff MLP = promotes myeloid progenitor differentiation. AID 624256. calls only at 10 µM. 360,000 tested, 1% active. ER-HoxA9 myeloid progenitors, lysozyme-GFP differentiation, flow cytometry;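 active means normalized GFP-positive differentiation at or above the plate's own cutoff, the solvent-only control mean plus 3 SD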;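 further: cells exposed to compound for four days before flow analysis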
Rpn11 inh = Rpn11 (human) deubiquitinase inhibition; human 26S proteasome, Ub4-pepOG fluorescence polarization; 20S core pre-blocked with epoxomicin; O00487; 360,000 tested, 0.59% active; AID 588493; inhibition, % at 20 µM;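 active means inhibition at 20 µM, scaled to each plate's controls, above about 33%, limit read from the data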
Target sequence (O00487 whole entry, looked up): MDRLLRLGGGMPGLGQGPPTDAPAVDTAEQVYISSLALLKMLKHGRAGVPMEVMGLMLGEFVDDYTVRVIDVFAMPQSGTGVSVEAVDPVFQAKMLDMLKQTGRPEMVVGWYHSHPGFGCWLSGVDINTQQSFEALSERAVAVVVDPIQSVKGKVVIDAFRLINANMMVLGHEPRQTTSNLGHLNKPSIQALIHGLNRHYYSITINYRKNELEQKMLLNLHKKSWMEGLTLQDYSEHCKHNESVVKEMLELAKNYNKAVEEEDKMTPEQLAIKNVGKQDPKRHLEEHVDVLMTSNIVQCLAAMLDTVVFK
CSN deneddyl inh = blocks human CSN-mediated cullin deneddylation | Purified CSN, SCF-Nedd8-OG deneddylation, fluorescence polarization | inhibition, % at 12.5 µM | 360,000 tested, 0.38% active | AID 651999;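 active means pattern-corrected inhibition above about 35%, with an unprinted fluorescence ratio check between 0.5 and 1.5, limit read from the data, passing the limit was not always enough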;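 further: 0% = enzyme with substrate and 100% = substrate without enzyme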
Target sequence (Q92905 whole entry, looked up, one chain of several): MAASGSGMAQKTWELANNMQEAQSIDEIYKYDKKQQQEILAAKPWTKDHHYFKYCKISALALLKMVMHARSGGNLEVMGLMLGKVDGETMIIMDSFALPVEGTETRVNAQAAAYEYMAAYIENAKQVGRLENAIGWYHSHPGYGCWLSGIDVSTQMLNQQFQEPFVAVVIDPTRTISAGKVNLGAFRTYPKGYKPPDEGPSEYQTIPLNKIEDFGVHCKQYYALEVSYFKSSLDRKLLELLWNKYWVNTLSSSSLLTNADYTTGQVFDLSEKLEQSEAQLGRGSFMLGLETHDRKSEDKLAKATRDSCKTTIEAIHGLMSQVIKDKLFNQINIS
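test system = HEK293T-derived human Csn5 enzyme | amount = 0.24 nM Csn5 enzyme, final concentration | medium = Tris/NaCl/DTT buffer, pH 7.5 | schedule = 90 min reaction at room temperature | signal = FP | evaluation = inhibition of Csn5 cleavage, % | compound dosing = single dose of 12.5 µM compound with 0.25% DMSO | probe or stimulus = 10 nM SCFSkp2-Nedd8OG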
TPT1 inhibitor = inhibitors of Candida albicans tRNA 2'-phosphotransferase TPT1; recombinant caTPT1, FP RNA substrate dephosphorylation; inhibition, % at 5 µM; 300,000 tested, 0.81% active;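 active means inhibition above the mean of all tested compounds plus 3 SD, set per screening campaign, cut at about 24% in these data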;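 further: plate controls were DMSO alone for no effect and ferristatin control at 100 nM for full effect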
HNF4A DNA FP = change in binding of human HNF4 alpha to DNA | P41235 | 360,000 tested, 0.3% active | AID 1224865 | HNF4a-FITC DNA binding, fluorescence polarization, 1 h | activity change, % at 10 µM; in the data active means activity change above about 30%, passing the limit was not always enough
* hit, by the source's call; i = inactive; ? = inconclusive; . = no result shown; + = active, no number; ! = repeats disagree. This is a sample that favours compounds with a hit; in the whole collection about 2.3% have one here.

SMILES | Myeloid diff MLP | Rpn11 inh | CSN deneddyl inh | TPT1 inhibitor | HNF4A DNA FP
O=C(CCc1nnc2ccc(NCc3ccco3)nn12)N1CCN(c2ccccc2F)CC1 | ? | 3.8 | 1.1 | 3.0 | 1.0
CS(=O)(=O)Nc1ccc(C(=O)NCCSc2ccc(Cl)cc2)cc1 | i | -0.2 | -0.7 | -2.4 | -0.8
COc1ccccc1CN1C(=O)CN(C2CCCC2)C(=O)C1c1ccc(F)cc1 (stereo unspecified) | + | -7.4 | 6.6 | -0.8 | -2.4
CCOC(=O)Cc1csc(NC(=O)CC)n1 | i | 1.1 | 4.5 | -3.4 | 4.3
COc1ccc2[nH]cc(CCNS(=O)(=O)c3ccccc3)c2c1 | i | -2.6 | 60.0* | 4.5 | 0.1
CC1(C)CC(c2nc(-c3ccccc3)cs2)CCS1 (stereo unspecified) | i | 0.5 | 96.8* | 2.9 | 16.7
CCCCCCCCN1C(=O)[C@H](CC(=O)N2CCN(C(=O)C3CC3)CC2)C[C@@]2(C(=O)OCC)CCCC=C12 | i | . | 1.8 | . | 0.8
COC(=O)c1ccc(C)c(NC(=O)Cc2coc3cc(OC)ccc23)c1 | + | -3.4 | 1.6 | 3.4 | -1.1
O=C(Nc1ccc(F)cc1)N(Cc1ccco1)Cc1cc2cc3c(cc2[nH]c1=O)OCO3 | . | -11.1 | -2.3 | 0.0 | 41.9*
COc1cc2oc(=O)cc(-c3ccc(-c4ccc(C)cc4)cc3)c2c(OC)c1OC | i | 3.0 | -2.5 | . | -1.6
Cc1cc(C)nc(NC(N)=NC2CCCCC2)n1 | + | -6.6 | -4.8 | -1.7 | 0.0
Clc1ccc(C2[C@H]3CN(Cc4cccnc4)[C@H](c4ccccc4)C34CC2(c2cccnc2)C4)cn1 (stereo partly specified) | + | 3.6 | 10.4 | 4.8 | 0.9
CCOC(=O)C1C(c2ccccc2Cl)NC(=O)N(C)C1(O)C(F)(F)F (stereo unspecified) | + | -8.8 | -2.3 | 3.6 | 0.1
CC(=O)N1N=C2c3ccccc3CCC2C1c1ccc(F)cc1 (stereo unspecified) | i | -6.7 | -2.7 | 2.8 | -1.4
O=C(Nc1nc2c(s1)CCCC2)c1cccc(S(=O)(=O)N2CCCc3ccccc32)c1 | i | 1.7 | -10.8 | 3.0 | 5.2
S=C1Cc2ccccc2N1 | . | 20.6 | 38.8* | . | 1.4
Cc1cccc(-n2ccc(=O)c(C(=O)Nc3ccc(S(=O)(=O)Nc4nccs4)cc3)n2)c1 | + | 3.3 | 2.3 | 1.4 | -0.7
Cc1cn([C@H]2C[C@H](O)[C@@H](/C=C/C(=O)NCc3ccc4c(c3)OCO4)O2)c(=O)[nH]c1=O | i | -13.3 | 5.8 | . | -1.9
Fc1ccc(-n2nnc(-c3ccnc4ccccc34)n2)cc1 | i | 3.1 | 3.6 | -3.1 | 2.1
CCN1CCN(CC(=O)Nc2cc3c(cc2C(C)=O)OCO3)CC1 | i | 1.3 | -2.2 | 0.0 | 1.4
N#CCCN1CCN(S(=O)(=O)c2ccc(S(=O)(=O)N3CCCCCC3)cc2)CC1 | i | -7.6 | -4.5 | -5.5 | -4.6
N#Cc1c(NC(=S)NC(=O)c2ccccc2)sc2c1CCN(CCc1ccccc1)C2 | . | . | . | 98.2* | .
COc1cccc(S(=O)(=O)Nc2ccc3c(c2)C(=O)N(C)C[C@H](OC)[C@H](C)CN[C@@H](C)CO3)c1 | i | . | -6.2 | . | 1.4
CCOc1ccc(CCNC(=O)COC(=O)CCC(=O)c2cccs2)cc1OCC | i | 4.5 | 37.6* | . | -0.8
O=C(N/N=C/c1sc(N2CCOCC2)nc1-c1ccccc1)c1ccccc1F | . | . | . | -2.3 | .
SMILES | Myeloid diff MLP | Rpn11 inh | CSN deneddyl inh | TPT1 inhibitor | HNF4A DNA FP
O=C(Nc1ccncc1NC(=O)c1cccc([N+](=O)[O-])c1)c1cccc([N+](=O)[O-])c1 | i | 4.8 | 41.3* | -0.1 | -5.3
COc1ccc(C(=O)O)cc1NC(=S)NC(=O)c1ccc(-c2ccc(Cl)cc2)o1 | i | 4.7 | 6.2 | . | -2.9
Cc1[nH]n(-c2ccccc2)c(=O)c1CCOC(=O)c1cccc(C(F)(F)F)c1 | i | -13.8 | 2.8 | -1.3 | -0.9
Cc1ccc2nc(N3CC(=O)Nc4ccccc43)nc(-c3ccccc3)c2c1 | + | 27.6 | 1.1 | 13.2 | 7.7
CCOc1ncccc1C(=O)NC(C)CCc1ccccc1 (stereo unspecified) | + | -3.6 | 2.0 | . | 1.9
Cc1ccc(NC(=O)[C@H](Cc2c[nH]c3ccccc23)NC(=O)[C@@H]2Cc3ccccc3CN2)c(C)c1 | + | 1.3 | 2.0 | 1.6 | 7.6
CS(=O)(=O)Nc1ccc(C2=NN(S(C)(=O)=O)C(c3ccc4c(c3)OCO4)C2)cc1 (stereo unspecified) | i | 21.9 | 10.9 | 4.5 | 79.2*
C#CCSc1nnc(-c2c[nH]c3ccccc23)n1C | + | -0.9 | -4.6 | -0.3 | -0.1
CCOC(=O)N1CCN(S(=O)(=O)c2c(C(=O)N3CCCCC3)c(C)n(C)c2C)CC1 | + | -13.2 | 2.8 | 0.2 | 1.6
CCOC(=O)C1Nc2ccc(C(F)(F)F)cc2C2c3ccccc3CC12 (stereo unspecified) | i | 2.3 | -1.2 | -5.6 | 1.4
Cc1cc(C(=O)N/N=C/c2ccc(-c3cccc(Br)c3)o2)n[nH]1 | i | 17.4 | 2.5 | -4.0 | -0.4
Cc1cc(Br)ccc1SCC(=O)OCC(=O)NC1CC1 | + | 0.8 | 3.1 | 2.9 | -0.7
CCOC(=O)c1ccc(NC(=O)CN(C)S(=O)(=O)c2ccc(OC)cc2)cc1 | + | -3.2 | 2.2 | 0.7 | -1.0
CC1(C(=O)NS(=O)(=O)C2CC2)CCCN(C(=O)Cc2ccc(F)cc2)C1 (stereo unspecified) | i | -6.9 | 0.8 | . | 0.6
O=C(O)c1ccc[nH]c1=S | i | -2.8 | -1.1 | -3.7 | 4.4
COc1ccc(S(=O)(=O)N(C)CC(=O)NCc2ccco2)cc1Cl | + | -2.2 | 3.9 | -1.3 | 1.5
COc1cc(-c2coc3c(C(=O)NCc4ccc(C(F)(F)F)cc4)cccc23)ccc1O | i | -3.3 | -6.0 | . | -2.0
Cn1c(=O)oc2cc(S(=O)(=O)N3CCCC3)ccc21 | i | -10.8 | 5.0 | 1.1 | 4.5
CN1CCN(S(=O)(=O)c2ccc(CNC(=O)c3ccccc3)s2)CC1 | i | 2.0 | -4.2 | 0.2 | 0.8
CCOC(=O)C1=C(O)/C(=C\c2ccc(CNS(=O)(=O)c3ccc(Br)cc3)o2)N=C1C | i | 9.6 | 52.0* | 11.3 | 15.7
Cc1ccc(NC(=O)C2CC(=O)n3ncnc3N2)cc1C (stereo unspecified) | i | -6.3 | -7.7 | -0.2 | -0.9
COc1ccc(C2Cc3ccccc3C(=O)O2)cc1 (stereo unspecified) | i | -1.9 | 0.0 | 2.0 | 0.7
O=C(c1ccc([N+](=O)[O-])s1)N1CCCc2ccccc21 | + | 2.3 | -0.5 | -2.3 | -2.1
O=C(NCCc1ccccc1F)c1cccc2cccnc12 | + | 19.8 | 11.2 | 2.7 | 6.5

Source: PubChem
